Results taken from ChEMBL document CHEMBL4602706, “Natural Product Evodiamine with Borate Trigger Unit: Discovery of Potent Antitumor Agents against Colon Cancer” (ACS Med Chem Lett, 2020).
One block for each molecule: values may come before it. Active and inactive are the calls of the source. The rule behind the calls is not given here.

How the values were obtained:
[1] = Drug metabolism in human HCT116 cells assessed as 3-Fluoro-10-hydroxy-14-methyl-8,13,13b,14-tetrahydro-7H-indolo[2',3':3,4]pyrido[2,1-b]quinazolin-5-one release at 0.2 mM by UPLC-QTOF/MS analysis relative to control; assay type: ADME, cell-based; conditions: hct-116, 200 µM, TDE = time-dependent effect
HCT-116 [2] = assay: Antiproliferative activity against human HCT116 cells incubated for 72 hrs by CCK8 assay; assay type: functional, cell-based; conditions: Homo sapiens, HCT-116, 72 h; read-out: IC50
Procedure, shortened: (§1)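 HCT116, MCF-7 and A549 human cancer cell lines; antiproliferative activity read out by CCK8 assay. Evodiamine derivatives and camptothecin served as positive controls.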

[3] = Metabolic stability in mouse liver microsomes assessed as half life at 1 uM preincubated with compound followed by NADPH addition measured upto 45 mins by LC-MS/MS analysis; assay type: ADME, Microsome
Procedure, shortened: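 In vitro stability in liver microsomes; terminal half-life determined.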

[4] = target: T1, DNA topoisomerase 1 (Homo sapiens) (UniProt P11387); assay: Inhibition of Top1 (unknown origin) at 125 uM using supercoiled pBR322 plasmid DNA as substrate incubated for 15 mins by PI staining based agarose gel electrophoresis analysis
T1 sequence (whole entry): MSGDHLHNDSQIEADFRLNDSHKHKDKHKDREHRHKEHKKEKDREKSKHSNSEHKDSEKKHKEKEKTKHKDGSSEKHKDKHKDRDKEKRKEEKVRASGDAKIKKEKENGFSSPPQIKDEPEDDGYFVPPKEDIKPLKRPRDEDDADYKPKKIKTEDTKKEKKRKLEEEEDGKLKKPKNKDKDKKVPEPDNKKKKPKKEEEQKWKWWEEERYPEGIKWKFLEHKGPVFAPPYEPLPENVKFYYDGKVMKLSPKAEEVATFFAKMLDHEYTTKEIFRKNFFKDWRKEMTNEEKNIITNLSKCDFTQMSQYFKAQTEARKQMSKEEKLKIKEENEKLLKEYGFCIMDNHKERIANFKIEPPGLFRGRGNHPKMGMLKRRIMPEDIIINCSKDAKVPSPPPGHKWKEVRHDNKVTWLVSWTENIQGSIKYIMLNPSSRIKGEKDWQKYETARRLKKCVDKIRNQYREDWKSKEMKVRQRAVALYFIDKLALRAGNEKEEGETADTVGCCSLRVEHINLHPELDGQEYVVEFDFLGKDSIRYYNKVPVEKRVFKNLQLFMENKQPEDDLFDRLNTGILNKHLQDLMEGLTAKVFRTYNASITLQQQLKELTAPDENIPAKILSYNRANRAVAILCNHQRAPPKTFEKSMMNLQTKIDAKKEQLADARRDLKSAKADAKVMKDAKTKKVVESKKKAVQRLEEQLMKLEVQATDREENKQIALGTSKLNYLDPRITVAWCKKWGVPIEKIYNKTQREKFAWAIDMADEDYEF
Procedure, shortened: (§2)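 Top1 inhibition tested at 500, 250 and 125 μM, and over 27.9 to 250 μM for selected compounds.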

HCT-116 [5] = assay: Induction of cell cycle arrest in human HCT116 cells assessed as accumulation at S phase at 0.05 uM incubated for 24 hrs by propidium iodide staining based flow cytometry (reference value: 30.31 to 40.69%); assay type: functional
HCT-116 [6] = assay: Induction of cell cycle arrest in human HCT116 cells assessed as accumulation at S phase at 0.2 uM incubated for 24 hrs by propidium iodide staining based flow cytometry (reference value: 30.31 to 40.69%); assay type: functional
HCT-116 [7] = assay: Induction of cell cycle arrest in human HCT116 cells assessed as accumulation at G2 phase at 0.05 uM incubated for 24 hrs by propidium iodide staining based flow cytometry (reference value: 18.51 to 20.82%); assay type: functional
HCT-116 [8] = assay: Induction of apoptosis in human HCT116 cells incubated for 48 hrs by AnnexinV-FITC/PI staining based flow cytometric analysis; assay type: functional, cell-based
HCT-116 [9] = assay: Induction of cell cycle arrest in human HCT116 cells assessed as accumulation at G1 phase at 0.2 uM incubated for 24 hrs by propidium iodide staining based flow cytometry (reference value: 38.49 to 51.18%); assay type: functional
[10] = target: T1, DNA topoisomerase 1 (Homo sapiens); assay: Inhibition of Top1 (unknown origin) at 83.3 uM using supercoiled pBR322 plasmid DNA as substrate incubated for 15 mins by PI staining based agarose gel electrophoresis analysis
[11] = target: T2, DNA topoisomerase II (Homo sapiens) (UniProt P11388+Q02880); assay: Inhibition of Top2 (unknown origin) using supercoiled pBR322 plasmid as substrate incubated for 30 mins by PI staining based agarose gel electrophoresis analysis; assay type: protein assay
HCT-116 [12] = assay: Induction of cell cycle arrest in human HCT116 cells assessed as accumulation at G1 phase at 0.4 uM incubated for 24 hrs by propidium iodide staining based flow cytometry (reference value: 38.49 to 51.18%); assay type: functional
[13] = target: T2, DNA topoisomerase II (Homo sapiens); assay: Inhibition of Top2 (unknown origin) at 50 uM using supercoiled pBR322 plasmid DNA as substrate incubated for 30 mins by PI staining based agarose gel electrophoresis analysis; assay type: protein assay
HCT-116 [14] = assay: Induction of apoptosis in human HCT116 cells assessed as apoptotic cells at 0.05 uM incubated for 48 hrs by AnnexinV-FITC/PI staining based flow cytometric analysis (reference value: 6.25 to 8.23%); assay type: functional
Procedure, shortened: (§3)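 HCT116 cells exposed to 0.05, 0.2 or 0.4 μM for 48 h. Apoptotic cells quantified by flow cytometry, n = 3.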

HCT-116 [15] = assay: Induction of cell cycle arrest in human HCT116 cells assessed as accumulation at S phase at 0.4 uM incubated for 24 hrs by propidium iodide staining based flow cytometry (reference value: 30.31 to 40.69%); assay type: functional
MCF7 = assay: Antiproliferative activity against human MCF7 cells incubated for 72 hrs by CCK8 assay; assay type: functional, cell-based; conditions: Homo sapiens, MCF7, 72 h; read-out: IC50; procedure, shortened: as §1
HCT-116 [16] = assay: Induction of apoptosis in human HCT116 cells assessed as apoptotic cells at 0.4 uM incubated for 48 hrs by AnnexinV-FITC/PI staining based flow cytometric analysis (reference value: 6.25 to 8.23%); assay type: functional; procedure, shortened: as §3
HCT-116 [17] = assay: Induction of cell cycle arrest in human HCT116 cells assessed as accumulation at G1 phase at 0.05 uM incubated for 24 hrs by propidium iodide staining based flow cytometry (reference value: 38.49 to 51.18%); assay type: functional
[18] = target: T1, DNA topoisomerase 1 (Homo sapiens); assay: Inhibition of Top1 (unknown origin) at 500 uM using supercoiled pBR322 plasmid DNA as substrate incubated for 15 mins by PI staining based agarose gel electrophoresis analysis; procedure, shortened: as §2
[19] = Toxicity in nude mouse xenografted with human HCT116 cells assessed as change in body weight at 10 mg/kg, ip bid measured every two days for 21 days; assay type: organism-based, HCT-116; conditions: in vivo, 504 h
Procedure, shortened: (§4)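 HCT116 xenograft in mice. Dosing 10 mg/kg intraperitoneally over 21 consecutive days; tumour growth inhibition and body weight followed. Mean ± SEM, Student's t test versus vehicle group.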

HCT-116 [20] = assay: Antitumour activity against human HCT116 cells xenografted in nude mouse assessed as tumour growth inhibition at 10 mg/kg, ip bid measured every two days for 21 days by caliper method relative to control; assay type: functional; conditions: HCT-116, ip, read-out: TGI; procedure, shortened: as §4
[21] = Drug metabolism in PBS buffer assessed as H2O2-mediated 3-Fluoro-10-hydroxy-14-methyl-8,13,13b,14-tetrahydro-7H-indolo[2',3':3,4]pyrido[2,1-b]quinazolin-5-one release rate at pH 7.4 incubated for 8 hrs in presence of 0.05 mM H2O2 by HPLC analysis; assay type: physicochemical; conditions: pH 7.4, 8 h
Procedure, shortened: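 Release of the parent compound after treatment with H2O2 at varied concentrations, including 0.05 mM, in PBS pH 7.4. Analysed by HPLC.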

[22] = Drug metabolism in human HCT116 cells assessed as 3-Fluoro-10-hydroxy-14-methyl-8,13,13b,14-tetrahydro-7H-indolo[2',3':3,4]pyrido[2,1-b]quinazolin-5-one release by measuring parent compound retention time incubated for 8 hrs by UPLC-QTOF/MS analysis; assay type: ADME, cell-based; conditions: hct-116, 8 h
Procedure, shortened: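 Compounds incubated with HCT116 cells; culture media analysed by HPLC after 8, 48 and 72 h. Relative release rate taken from relative peak areas; parent and product identified by retention time.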

HCT-116 [23] = assay: Induction of cell cycle arrest in human HCT116 cells assessed as accumulation at G2 phase at 0.2 uM incubated for 24 hrs by propidium iodide staining based flow cytometry (reference value: 18.51 to 20.82%); assay type: functional
A549 = assay: Antiproliferative activity against human A549 cells incubated for 72 hrs by CCK8 assay; assay type: functional, cell-based; conditions: Homo sapiens, A549, 72 h; read-out: IC50; procedure, shortened: as §1
HCT-116 [24] = assay: Induction of apoptosis in human HCT116 cells assessed as apoptotic cells at 0.2 uM incubated for 48 hrs by AnnexinV-FITC/PI staining based flow cytometric analysis (reference value: 6.25 to 8.23%); assay type: functional; procedure, shortened: as §3
HCT-116 [25] = assay: Induction of cell cycle arrest in human HCT116 cells assessed as accumulation at G2 phase at 0.4 uM incubated for 24 hrs by propidium iodide staining based flow cytometry (reference value: 18.51 to 20.82%); assay type: functional
HCT-116 [26] = assay: Antitumour activity against human HCT116 cells xenografted in nude mouse assessed as tumour growth inhibition at 0.5 mg/kg, ip qd measured every two days for 21 days by caliper method relative to control; assay type: functional; conditions: HCT-116, ip, read-out: TGI
[27] = Toxicity in nude mouse xenografted with human HCT116 cells assessed as change in body weight at 0.5 mg/kg, ip qd measured every two days for 21 days; assay type: organism-based, HCT-116; conditions: in vivo, 504 h

IC50 (HCT-116 [2]): 16 nM
half-life at 1 µM [3]: 8.36 min
inhibition [4]: Active
inhibition [10]: Active
inhibition [11]: Active
inhibition [13]: Active
IC50 (MCF7): 33 nM
inhibition [18]: Active
Drug metabolism [21]: Dose-dependent effect
IC50 (A549): 37 nM
Structure (SMILES): CN1c2ccc(F)cc2C(=O)N2CCc3c([nH]c4ccc(OC(=O)OCc5ccc(B6OC(C)(C)C(C)(C)O6)cc5)cc34)C21 (centres undefined)
Drug metabolism [1]: Tde
Activity (HCT-116 [5]): 38.8%
Activity (HCT-116 [6]): 45.69%
Activity (HCT-116 [7]): 26.88%
Activity (HCT-116 [8]): Dose-dependent effect
Activity (HCT-116 [9]): 8.82%
Activity (HCT-116 [12]): 4.95%
Activity (HCT-116 [14]): 41.28 - 42.28%
Activity (HCT-116 [15]): 38.8%
Activity (HCT-116 [16]): 61.73%
Activity (HCT-116 [17]): 34.32%
Activity [19]: Non-Toxic
inhibition in vivo at 10 mg/kg (HCT-116 [20]): 64.4%
Retention_time [22]: 11.4 min
Activity (HCT-116 [23]): 45.49%
Activity (HCT-116 [24]): 55.64%
Activity (HCT-116 [25]): 56.25%

Structure (SMILES): CC[C@@]1(O)C(=O)OCc2c1cc1n(c2=O)Cc2cc3c(CN(C)C)c(O)ccc3nc2-1 [TOPOTECAN]
inhibition in vivo at 0.5 mg/kg (HCT-116 [26]): 68.8%
Activity [27]: Toxic
